The values that follow come from ChEMBL document CHEMBL1629596, “Antileishmanial activity of 1,3,4-thiadiazolium-2-aminide in mice infected with Leishmania amazonensis” (Antimicrob Agents Chemother, 2009).

Calls of active or inactive are those of the source. No cut-off for these calls is given here.

The test system of data set [1] is Leishmania amazonensis. The data set can be described thus: Antileishmanial activity against Leishmania amazonensis infected in CBA/J mouse assessed as reduction of parasite loads in spleen at 100 mg/kg/day, sc administered 4 weeks after infection 5 dose in a week for 4 weeks measured after 12 weeks. The class given is functional, organism-based. Put shortly: (§1)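 Mice were killed at week 12, 4 weeks after treatment ended. Popliteal lymph nodes and spleens were removed aseptically, weighed and homogenized in Schneider's medium + 10% fetal calf serum. Eight serial 1:10 dilutions were plated in triplicate and incubated at 26°C. Titer was the last dilution with ≥1 parasite by microscopy. Groups were seven mice.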

The test system of data set [2] is Leishmania amazonensis. The data set can be described thus: Antileishmanial activity against Leishmania amazonensis infected in CBA/J mouse assessed as reduction of parasite loads in popliteal lymph nodes at 100 mg/kg/day, sc administered 4 weeks after infection 5 dose in a week for 4 weeks measured after 12 weeks. To be noted: Popliteal lymph node. It is filed as functional, organism-based. The procedure, abridged:
as §1

Data set [3] has as its system Leishmania amazonensis. The data set can be described thus: Antileishmanial activity against Leishmania amazonensis infected in CBA/J mouse assessed as reduction of lesion size at 100 mg/kg/day, sc administered 4 weeks after infection 5 dose in a week for 4 weeks measured after 12 weeks. The class given is functional, organism-based. Put shortly:
(§2)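 Sc dosing started day 27 post-infection, 5 doses/week for 4 weeks. Controls got DMSO/PBS vehicle. Footpad swelling was followed to week 12 and recorded as infected-footpad thickness. Groups were seven mice, reported as mean with standard errors.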

In data set [4] the test system is Leishmania amazonensis. The data set can be described thus: Antileishmanial activity against Leishmania amazonensis infected in CBA/J mouse assessed as reduction of foot-pad thickness at 100 mg/kg/day, sc administered 4 weeks after infection 5 dose in a week for 4 weeks measured after 12 weeks. It is filed as functional, organism-based. Put shortly:
as §2

Data set [5] has as its system Mus musculus. The data set can be described thus: Toxicity in CBA/J mouse assessed as change in neutrophils count at 22 mg/kg/day, sc administered 5 doses a week for 4 weeks (reference value: 19%). It is filed as organism-based. Further details: route subcutaneous. To be noted: in vivo, 672 h. Put shortly:
(§3)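 Uninfected mice dosed subcutaneously in DMSO/PBS, 5 doses/week; tail blood taken at week 4 of treatment. Total leukocytes counted in Neubauer chamber; lymphocyte, monocyte and neutrophil values given as percentages.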

Data set [6] relates to Mus musculus. The data set can be described thus: Toxicity in CBA/J mouse assessed as change in monocytes count at 22 mg/kg/day, sc administered 5 doses a week for 4 weeks (reference value: 5%). The class given is organism-based. Also noted: route subcutaneous. The conditions noted are these: in vivo, 672 h. Put shortly:
as §3

The test system of data set [7] is Mus musculus. The data set can be described thus: Toxicity in CBA/J mouse assessed as change in white blood cell count at 22 mg/kg/day, sc administered 5 doses a week for 4 weeks (reference value: 14 x 10^3 ul). It is filed as organism-based. Further details: route subcutaneous. To be noted: in vivo, 672 h. The procedure, abridged: as §3
Data set [8] has as its system Leishmania amazonensis. The data set can be described thus: Antileishmanial activity against Leishmania amazonensis infected in macrophages assessed as nitric oxide release. The class given is functional, organism-based.
Data set [9] relates to Leishmania amazonensis. The data set can be described thus: Antileishmanial activity against Leishmania amazonensis infected in CBA/J mouse assessed as reduction of parasite loads in spleen at 22 mg/kg/day, sc administered 4 weeks after infection 5 dose in a week for 4 weeks measured after 12 weeks. The class given is functional, organism-based. The procedure, abridged:
(§4)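 Week 12 postinfection (4 weeks after last dose): popliteal lymph nodes and spleens removed aseptically, weighed, homogenized in Schneider's medium + 10% FCS; eight 1:10 serial dilutions in triplicate, incubated at 26°C, read by inverted microscope; titer = last dilution with at least one parasite. Seven animals; subcutaneous dosing in DMSO/PBS, 5 doses/week for 4 weeks.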

Data set [10] has as its system Leishmania amazonensis. The data set can be described thus: Antileishmanial activity against Leishmania amazonensis infected in CBA/J mouse assessed as reduction of parasite loads in popliteal lymph nodes at 22 mg/kg/day, sc administered 4 weeks after infection 5 dose in a week for 4 weeks measured after 12 weeks. The conditions noted are these: Popliteal lymph node. The class given is functional, organism-based. Put shortly:
as §4

The test system of data set [11] is Leishmania amazonensis. The data set can be described thus: Antileishmanial activity against Leishmania amazonensis infected in CBA/J mouse assessed as reduction of foot-pad thickness at 22 mg/kg/day, sc administered 4 weeks after infection 5 dose in a week for 4 weeks measured after 12 weeks. The class given is functional, organism-based. Put shortly:
(§5)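 Infected footpad thickness measured as lesion size, followed to week 12 postinfection. Subcutaneous dosing in DMSO/PBS vehicle began 27 days after infection, 5 doses a week for 4 weeks; controls received vehicle alone. Groups of seven mice, mean ± SEM.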

Data set [12] deals with Mus musculus. The data set can be described thus: Toxicity in CBA/J mouse assessed as change in body weight at 22 mg/kg/day, sc administered 5 doses a week for 4 weeks (reference value: 25 g). The class given is organism-based. Further details: route subcutaneous. The conditions noted are these: in vivo, 672 h.
Data set [13] deals with Leishmania amazonensis. The data set can be described thus: Antileishmanial activity against Leishmania amazonensis infected in CBA/J mouse assessed as increase of nitric oxide production in lymph node cells at 22 mg/kg/day, sc administered 4 weeks after infection 5 dose in a week for 4 weeks measured after 12 weeks. It is filed as functional, organism-based.
The subject of data set [14] is Mus musculus. The data set can be described thus: Toxicity in CBA/J mouse assessed as change in lymphocytes count at 22 mg/kg/day, sc administered 5 doses a week for 4 weeks (reference value: 75%). The class given is organism-based. To be noted: in vivo, 672 h. Also noted: route subcutaneous. The procedure, abridged:
as §3

The test system of data set [15] is Mus musculus. The data set can be described thus: Toxicity in CBA/J mouse assessed as change in alanine aminotransferase level at 22 mg/kg/day, sc administered 5 doses a week for 4 weeks (reference value: 52 +/- 6.2 U/ml). It is filed as organism-based. Further details: route subcutaneous. To be noted: in vivo, 672 h.
Data set [16] relates to Mus musculus. The data set can be described thus: Toxicity in CBA/J mouse assessed as change in aspartate aminotransferase level at 22 mg/kg/day, sc administered 5 doses a week for 4 weeks (reference value: 51 +/- 6.8 U/ml). It is filed as organism-based. Further details: route subcutaneous. The conditions noted are these: in vivo, 672 h.
In data set [17] the test system is Leishmania amazonensis. The data set can be described thus: Antileishmanial activity against Leishmania amazonensis infected in CBA/J mouse assessed as reduction of foot-pad thickness at 24 mg/kg/day, sc administered 4 weeks after infection 5 dose in a week for 4 weeks measured after 12 weeks. The class given is functional, organism-based. The procedure, abridged:
as §5

Data set [18] relates to Leishmania amazonensis. The data set can be described thus: Antileishmanial activity against Leishmania amazonensis infected in CBA/J mouse assessed as reduction of lesion size at 24 mg/kg/day, sc administered 4 weeks after infection 5 dose in a week for 4 weeks measured after 12 weeks. The class given is functional, organism-based. The procedure, abridged: as §5
The subject of data set [19] is Mus musculus. The data set can be described thus: Toxicity in CBA/J mouse assessed as change in neutrophils count at 24 mg/kg/day, sc administered 5 doses a week for 4 weeks (reference value: 19%). The class given is organism-based. Further details: route subcutaneous. The conditions noted are these: in vivo, 672 h. The procedure, abridged:
as §3

The test system of data set [20] is Mus musculus. The data set can be described thus: Toxicity in CBA/J mouse assessed as change in alanine aminotransferase level at 24 mg/kg/day, sc administered 5 doses a week for 4 weeks (reference value: 52 +/- 6.2 U/ml). Further details: route subcutaneous. To be noted: in vivo, 672 h. The class given is organism-based.
The subject of data set [21] is Mus musculus. The data set can be described thus: Toxicity in CBA/J mouse assessed as change in monocytes count at 24 mg/kg/day, sc administered 5 doses a week for 4 weeks (reference value: 5%). The class given is organism-based. Also noted: route subcutaneous. To be noted: in vivo, 672 h. The procedure, abridged: as §3
The subject of data set [22] is Mus musculus. The data set can be described thus: Toxicity in CBA/J mouse assessed as change in body weight at 24 mg/kg/day, sc administered 5 doses a week for 4 weeks (reference value: 25 g). The class given is organism-based. To be noted: in vivo, 672 h. Also noted: route subcutaneous.
Data set [23] deals with Mus musculus. The data set can be described thus: Toxicity in CBA/J mouse assessed as change in white blood cell count at 24 mg/kg/day, sc administered 5 doses a week for 4 weeks (reference value: 14 x 10^3 ul). The class given is organism-based. Also noted: route subcutaneous. To be noted: in vivo, 672 h. The procedure, abridged: as §3
The test system of data set [24] is Mus musculus. The data set can be described thus: Toxicity in CBA/J mouse assessed as change in lymphocytes count at 24 mg/kg/day, sc administered 5 doses a week for 4 weeks (reference value: 75%). The class given is organism-based. Also noted: route subcutaneous. To be noted: in vivo, 672 h. The procedure, abridged: as §3
Data set [25] deals with Mus musculus. The data set can be described thus: Toxicity in CBA/J mouse assessed as change in aspartate aminotransferase level at 24 mg/kg/day, sc administered 5 doses a week for 4 weeks (reference value: 51 +/- 6.8 U/ml). Further details: route subcutaneous. The conditions noted are these: in vivo, 672 h. It is filed as organism-based.
Data set [26] relates to Leishmania amazonensis. The data set can be described thus: Antileishmanial activity against Leishmania amazonensis infected in CBA/J mouse assessed as reduction of parasite loads in popliteal lymph nodes at 24 mg/kg/day, sc administered 4 weeks after infection 5 dose in a week for 4 weeks measured after 12 weeks. It is filed as functional, organism-based. The conditions noted are these: Popliteal lymph node. Put shortly: as §4

In data set [27] the test system is Leishmania amazonensis. The data set can be described thus: Antileishmanial activity against Leishmania amazonensis infected in CBA/J mouse assessed as reduction of parasite loads in spleen at 24 mg/kg/day, sc administered 4 weeks after infection 5 dose in a week for 4 weeks measured after 12 weeks. The class given is functional, organism-based. Put shortly:
as §4

Consider MEGLUMINE ANTIMONATE, for which the result in the data set on Leishmania amazonensis [1], in the data set on Leishmania amazonensis [2] and with Leishmania amazonensis [4] was Active. For the same compound, in the data set on Leishmania amazonensis [3], the result was inactive.

`COc1ccc(/C=C/c2sc(Nc3ccccc3)n[n+]2-c2ccccc2)cc1.[Cl-]`: the Activity stood at 25% in the data set with Mus musculus [5]; 5% with Mus musculus [6]; 12 ×10³ /uL in the data set on Mus musculus [7]; 27 g with Mus musculus [12]; 69% with Mus musculus [14]; 57 U/ml in the data set on Mus musculus [15]. In addition, the Activity in the data set on Mus musculus [16] is listed as 53 U/ml. The result in the data set with Leishmania amazonensis [8], in the data set with Leishmania amazonensis [9], in the data set on Leishmania amazonensis [10], with Leishmania amazonensis [11] and in the data set on Leishmania amazonensis [13] was Active.

Take `C(=C\c1sc(Nc2ccccc2)n[n+]1-c1ccccc1)/c1ccccc1.[Cl-]`: the result with Leishmania amazonensis [17], with Leishmania amazonensis [8], in the data set on Leishmania amazonensis [26] and in the data set on Leishmania amazonensis [27] was Active. Also, in the data set on Leishmania amazonensis [18], the outcome was inactive. In addition, the Activity in the data set with Mus musculus [19] stood at 24%; with Mus musculus [20], 58 U/ml; in the data set on Mus musculus [21] it was 5%; in the data set on Mus musculus [22] it was 26 g; in the data set on Mus musculus [23], 12 ×10³ /uL; in the data set with Mus musculus [24] it was 70%. The Activity in the data set on Mus musculus [25] is listed as 48 U/ml.
